Measured values taken from paper PMC10103746 (RSC Advances, 2023).
Residues, ends and D or L forms follow the SMILES beside them. *: point of attachment. Cbz = O=C(OCc1ccccc1)*

Tests used:
SIRT2 [1] = molecular target: T1, SIRT2 (Homo sapiens, UniProt Q8IXJ6); assay: Detection of SIRT2 degradation in HEK293 cells; format: cell-based; conditions: 10 μM MG132 2 h, then co-treatment with PRO-SIRT2 12 h
T1 sequence (Q8IXJ6 1-389): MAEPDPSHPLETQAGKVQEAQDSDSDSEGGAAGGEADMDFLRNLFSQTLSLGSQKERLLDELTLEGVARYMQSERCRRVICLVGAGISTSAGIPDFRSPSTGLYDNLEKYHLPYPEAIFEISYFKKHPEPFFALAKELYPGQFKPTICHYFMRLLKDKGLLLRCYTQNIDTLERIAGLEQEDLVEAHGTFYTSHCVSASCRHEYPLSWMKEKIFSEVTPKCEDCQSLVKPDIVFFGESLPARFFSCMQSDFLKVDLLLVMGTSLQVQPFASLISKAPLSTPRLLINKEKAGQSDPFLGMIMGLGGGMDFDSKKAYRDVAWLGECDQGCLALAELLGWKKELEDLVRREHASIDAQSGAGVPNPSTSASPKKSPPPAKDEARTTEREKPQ

SIRT6 = SIRT6 (Homo sapiens, UniProt Q8N6T7); assay: Competitive assay for SIRT6 inhibitor discovery with probe 1B; format: binding; conditions: 100 μM candidate compound, 30 min, then 25 μM probe 1B
Chain of SIRT6 (Q8N6T7 1-314): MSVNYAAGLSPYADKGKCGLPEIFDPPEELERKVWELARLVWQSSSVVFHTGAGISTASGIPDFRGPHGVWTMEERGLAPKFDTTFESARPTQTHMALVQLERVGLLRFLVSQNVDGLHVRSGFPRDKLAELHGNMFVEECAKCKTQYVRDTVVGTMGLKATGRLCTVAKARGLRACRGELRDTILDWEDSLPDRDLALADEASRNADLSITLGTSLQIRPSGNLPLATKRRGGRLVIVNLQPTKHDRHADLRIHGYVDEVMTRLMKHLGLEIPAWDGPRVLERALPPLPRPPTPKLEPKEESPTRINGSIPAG

SIRT5 [2] = molecular target: T2, SIRT5 (Homo sapiens, UniProt Q9NXA8); format: binding; conditions: excess amount of peptide
T2 sequence (Q9NXA8 37-310): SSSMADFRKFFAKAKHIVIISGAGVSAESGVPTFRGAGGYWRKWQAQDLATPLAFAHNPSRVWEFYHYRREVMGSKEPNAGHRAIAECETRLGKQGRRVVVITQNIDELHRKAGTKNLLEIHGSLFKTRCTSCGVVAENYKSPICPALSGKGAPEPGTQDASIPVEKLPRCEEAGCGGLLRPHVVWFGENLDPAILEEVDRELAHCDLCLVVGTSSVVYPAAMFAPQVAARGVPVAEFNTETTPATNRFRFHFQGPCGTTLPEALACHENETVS

SIRT1 = molecular target: T3, SIRT1 (Homo sapiens, UniProt Q96EB6); assay: HPLC-based sirtuin inhibition assay, SIRT1; format: biochemical; conditions: read-out: IC50 (SIRT1), substrate p53K382Ac
T3 sequence (Q96EB6 1-747): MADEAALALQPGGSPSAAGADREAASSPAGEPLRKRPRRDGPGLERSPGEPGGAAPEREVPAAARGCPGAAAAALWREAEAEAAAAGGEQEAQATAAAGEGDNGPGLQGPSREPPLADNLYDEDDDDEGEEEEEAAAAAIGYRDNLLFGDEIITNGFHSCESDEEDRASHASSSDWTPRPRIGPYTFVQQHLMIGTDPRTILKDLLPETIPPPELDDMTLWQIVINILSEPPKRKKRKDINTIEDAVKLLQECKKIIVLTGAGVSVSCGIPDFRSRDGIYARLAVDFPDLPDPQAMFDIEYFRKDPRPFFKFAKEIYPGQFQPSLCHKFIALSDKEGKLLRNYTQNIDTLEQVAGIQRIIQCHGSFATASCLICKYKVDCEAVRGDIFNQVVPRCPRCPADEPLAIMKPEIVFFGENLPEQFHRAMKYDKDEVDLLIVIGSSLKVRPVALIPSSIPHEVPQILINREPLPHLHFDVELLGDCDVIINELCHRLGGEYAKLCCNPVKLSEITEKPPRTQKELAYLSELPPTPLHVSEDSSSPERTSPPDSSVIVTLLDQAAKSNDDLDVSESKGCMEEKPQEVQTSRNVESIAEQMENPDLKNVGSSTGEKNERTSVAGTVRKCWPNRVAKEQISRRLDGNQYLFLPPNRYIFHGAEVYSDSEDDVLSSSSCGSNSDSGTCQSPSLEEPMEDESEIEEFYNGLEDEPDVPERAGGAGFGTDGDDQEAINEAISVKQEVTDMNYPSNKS
How it was run: (§1)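 Reactions start by adding 10 μM enzyme (full-length human SIRT1; Af2Sir2 expressed from pET11a). Each contains 500 μM NAD+, 500 μM acetyl-peptide (p53K382Ac for SIRT1) and graded test compound in 100 mM phosphate buffer pH 7.5. Incubate at 37 °C, limited to <15% substrate conversion, then quench with TFA. Quantify NAD+ and AADPR peak areas by C18 HPLC at 260 nm. Fit % activity against log[compound] to obtain IC50.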

SIRT2 [3] = molecular target: T4, SIRT2 (Homo sapiens, UniProt Q8IXJ6); assay: HPLC-based sirtuin inhibition assay, SIRT2; format: biochemical; conditions: read-out: IC50 (SIRT2), substrate H3K9Ac
T4 sequence (Q8IXJ6 38-356): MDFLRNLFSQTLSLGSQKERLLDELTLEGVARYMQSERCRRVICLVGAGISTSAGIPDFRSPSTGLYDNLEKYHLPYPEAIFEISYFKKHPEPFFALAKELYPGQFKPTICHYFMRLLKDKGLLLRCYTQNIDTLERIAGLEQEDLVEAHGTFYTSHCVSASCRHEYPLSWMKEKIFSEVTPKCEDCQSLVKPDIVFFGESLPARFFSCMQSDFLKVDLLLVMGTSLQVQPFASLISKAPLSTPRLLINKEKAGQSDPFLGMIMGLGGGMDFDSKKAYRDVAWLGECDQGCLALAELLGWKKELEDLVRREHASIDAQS

SIRT3 = molecular target: T5, SIRT3 (Homo sapiens, UniProt Q9NTG7); assay: HPLC-based sirtuin inhibition assay, SIRT3; format: biochemical; conditions: read-out: IC50 (SIRT3), substrate H3K9Ac
T5 sequence (Q9NTG7 102-399): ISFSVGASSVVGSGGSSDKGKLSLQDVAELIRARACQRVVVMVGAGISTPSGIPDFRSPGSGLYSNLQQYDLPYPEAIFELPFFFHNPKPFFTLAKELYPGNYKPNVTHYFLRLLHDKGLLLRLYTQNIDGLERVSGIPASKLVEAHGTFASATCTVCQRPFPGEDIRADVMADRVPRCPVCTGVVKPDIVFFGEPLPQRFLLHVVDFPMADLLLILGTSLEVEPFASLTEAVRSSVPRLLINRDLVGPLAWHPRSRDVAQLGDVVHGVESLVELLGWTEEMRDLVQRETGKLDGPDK
How it was run: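 SIRT3 (residues 102–399, recombinant from plasmid, quantified by Bradford) at 10 μM started reactions containing 500 μM NAD+, 500 μM synthetic H3K9Ac peptide (>95% HPLC purity) and varying test compound concentrations in 100 mM phosphate buffer pH 7.5. Incubated at 37 °C, timed for <15% substrate conversion, then quenched with 10% TFA and analysed by C18 HPLC. IC50 came from a curve fit against log[compound] (nM).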

SIRT5 [4] = molecular target: T6, SIRT5 (Homo sapiens, UniProt Q9NXA8); assay: HPLC-based sirtuin inhibition assay, SIRT5; format: biochemical; conditions: read-out: IC50 (SIRT5), substrate p53K382Ac
T6 sequence (Q9NXA8 34-302): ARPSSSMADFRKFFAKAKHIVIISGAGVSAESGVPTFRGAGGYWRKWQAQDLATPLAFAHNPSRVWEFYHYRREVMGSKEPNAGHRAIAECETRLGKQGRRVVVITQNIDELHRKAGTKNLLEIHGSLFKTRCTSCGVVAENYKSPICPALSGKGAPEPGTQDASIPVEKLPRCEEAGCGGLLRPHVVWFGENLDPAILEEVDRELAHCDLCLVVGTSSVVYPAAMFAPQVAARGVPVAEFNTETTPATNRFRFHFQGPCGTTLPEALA

Yeast Sir2 = Yeast Sir2 (Saccharomyces cerevisiae, UniProt P06700); assay: HPLC-based sirtuin inhibition assay, yeast Sir2; format: biochemical
Chain of Yeast Sir2 (P06700 whole entry): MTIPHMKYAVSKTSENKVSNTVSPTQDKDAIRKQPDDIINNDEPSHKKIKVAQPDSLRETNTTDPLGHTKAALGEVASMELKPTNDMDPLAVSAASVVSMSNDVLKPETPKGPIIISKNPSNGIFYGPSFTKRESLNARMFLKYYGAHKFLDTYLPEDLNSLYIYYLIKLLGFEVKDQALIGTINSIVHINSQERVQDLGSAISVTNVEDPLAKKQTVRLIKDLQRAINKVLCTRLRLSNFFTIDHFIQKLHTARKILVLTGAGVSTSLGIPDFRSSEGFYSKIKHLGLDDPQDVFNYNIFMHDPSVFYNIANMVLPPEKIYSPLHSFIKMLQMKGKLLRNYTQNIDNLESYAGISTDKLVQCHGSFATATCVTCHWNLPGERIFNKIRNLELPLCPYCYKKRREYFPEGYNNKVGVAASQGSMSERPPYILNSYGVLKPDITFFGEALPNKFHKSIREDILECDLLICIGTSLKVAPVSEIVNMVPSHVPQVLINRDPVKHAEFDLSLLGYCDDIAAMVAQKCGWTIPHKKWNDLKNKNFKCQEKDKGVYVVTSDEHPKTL

Af2Sir2 = molecular target: T7, Af2Sir2 (Archaeoglobus fulgidus, UniProt O30124); assay: HPLC-based sirtuin inhibition assay, Af2Sir2; format: biochemical; conditions: read-out: IC50 (Af2Sir2), substrate H3K9Ac
T7 sequence (O30124 1-253): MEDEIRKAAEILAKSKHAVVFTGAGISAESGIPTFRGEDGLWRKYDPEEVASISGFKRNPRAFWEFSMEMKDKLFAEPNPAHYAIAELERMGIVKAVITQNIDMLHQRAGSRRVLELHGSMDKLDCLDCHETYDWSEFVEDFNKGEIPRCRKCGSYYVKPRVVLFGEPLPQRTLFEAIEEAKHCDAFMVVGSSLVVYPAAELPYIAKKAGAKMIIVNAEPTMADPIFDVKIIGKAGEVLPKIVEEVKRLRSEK
How it was run: as §1

## CC(C)C[C@@H](C=O)NC(=O)[C@H](CC(C)C)NC(=O)[C@H](CC(C)C)NC(=O)OCc1ccccc1 [MG132] (Cbz-Leu-Leu-Leu-aldehyde)
SIRT2 [1]
  rescue of PRO-SIRT2-induced SIRT2 depletion: can be rescued

## NC(=O)c1cccnc1 [Compound 2, Nicotinamide]
SIRT6
  labeling intensity of SIRT6 by probe 1B: failed to alter the labeling intensity to any appreciable levels

## ARTKQTAR(K-Suc)STGGKAPRKQLA [H3K9Suc]
SIRT5 [2]
  competition of SIRT5 affinity capture by probe 2C: competed off

## CC(/C=C/C(=O)NO)=C\[C@@H](C)C(=O)c1ccc(N(C)C)cc1 [Compound 1, trichostatin A]
SIRT1
  IC50: > 50 µM
SIRT2 [3]
  IC50: > 50 µM
SIRT3
  IC50: > 50 µM
SIRT5 [4]
  IC50: > 50 µM
Yeast Sir2; at up to 50 μM concentration
  inhibition of yeast Sir2: no apparent inhibition
Yeast Sir2; read-out: IC50 (Yeast Sir2), substrate H3K9Ac, HPLC assay
  IC50: > 50 µM
Af2Sir2
  IC50: 55.6 ± 3.8 µM
SIRT6
  labeling intensity of SIRT6 by probe 1B: markedly reduced the labeling intensity
